The text below walks through data of ChEMBL document CHEMBL1122704, “Syntheses and anthelmintic activity of alkyl 5(6)-(substituted-carbamoyl)- and 5(6)-(disubstituted-carbamoyl)benzimidazole-2-carbamates and related compounds” (1984).

Molecules are shown by their SMILES. The source made the active and inactive calls. The calls are words filed in the database; no cut-off is given here.

Assay [1] relates to Rattus norvegicus. The assay is described as follows: Compound was evaluated for the biological activity against Hymenolepsis nana (rats) at the 25 mg/kg. The class given is functional. Summed up: (§1)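 Male rats (25–35 g) infected orally with 200 viable eggs. Infection confirmed by ovoscopic examination on days 17–20 postinoculation. Positive rats dosed orally on day 20 ± 1, initially 250 mg/kg × 1, then lower doses for dose–response. Method of Steward.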

Assay [2] deals with Nippostrongylus brasiliensis. The experiment in a line: Anti-nematode activity against Nippostrongylus brasiliensis in rats at 250 mg/kg; Insignificant activity. The class given is functional.
Assay [3] relates to Rattus norvegicus. The experiment in a line: Compound was evaluated for the biological activity against Hymenolepsis nana (rats) at the 250 mg/kg. The class given is functional. The gist of the method: as §1
In assay [4] the test system is Rattus norvegicus. The experiment in a line: Compound was evaluated for the biological activity against Hymenolepsis nana (rats) at the 50 mg/kg. The class given is functional. Summed up:
as §1

In assay [5] the test system is Rattus norvegicus. The experiment in a line: Compound was evaluated for the biological activity against Hymenolepsis nana (rats) at the 100 mg/kg. Type of assay: functional. The gist of the method: as §1
Assay [6] deals with Cricetinae gen. sp. The experiment in a line: Compound was evaluated for the biological activity against Ancylostoma ceylanicum in hamsters at the 10 mg/kg. Type of assay: functional, Cricetulus griseus. The gist of the method:
(§2)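 Hamsters of either sex (40–60 g) infected orally with 60 third-stage larvae. Test compound given orally as a single dose on day 20 ± 1 postinfection, starting at 250 mg/kg × 1. Lower doses were used for active compounds to establish dose–response. Method of Ray et al. as modified locally.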

The subject of the next assay is Ancylostoma ceylanicum. The assay is described as follows: Compound was evaluated for the biological activity against Ancylostoma ceylanicum in hamsters at the 250 mg/kg. Type of assay: functional. Summed up:
as §2

For assay [7], the system named is Cricetinae gen. sp. The assay is described as follows: Compound was evaluated for the biological activity against Ancylostoma ceylanicum in hamsters at the 100-25 mg/kg. Type of assay: functional, Cricetulus griseus. Summed up:
as §2

Regarding `COC(=O)Nc1nc2cc(C(=O)NCc3ccco3)ccc2[nH]1`, the Activity in the assay with Rattus norvegicus [1] was 100%; with Rattus norvegicus [3], 100%; with Rattus norvegicus [4], 100%; in the assay with Rattus norvegicus [5], 100%; in the assay with Cricetinae gen. sp. [6] it was 57%; in the assay on Ancylostoma ceylanicum, 100%. The Activity in the assay with Cricetinae gen. sp. [7] turned out to be 100%. Further, the result in assay [2] was inactive.
